Measured values: ChEMBL document CHEMBL4689842, “EUbOPEN Chemogenomics Library wave 1” (2021)
Where “and” joins values, the source holds several entries; their conditions need not be identical. Equal entries are not always repeated.

Legend:
Format in all cases: toxicity, cell-based
HEK-293T [1] = experiment: Incucyte cell viability with HEK293T; conditions: human, 10 µM, compound concentration 10 uM; note: filed as whole numbers so only -1 and 0 and 1 occur
Fibroblast [2] = experiment: Multiplex assay against human fibroblast; conditions: 1 µM, compound concentration 1 uM
How it was run: (§1)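 Cells stained live at seeding with Hoechst33342, BioTracker Green Microtubule Cytoskeleton Dye, MitoTracker Red and Annexin V Alexa Fluor 680 were imaged on a CQ1 microscope at 37°C and 5% CO2 after compound addition. Their classification by CellPathfinder machine-learning gating ran from Hoechst high-intensity objects versus normal cells, to healthy, pyknosed or fragmented nuclei among normal cells, to mitotic or apoptotic among pyknosed cells. Tubulin, mitochondrial-mass and membrane-permeability phenotypes are per cents of healthy-nucleus cells.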

Fibroblast [3] = experiment: Incucyte cell viability with human fibroblast; conditions: 10 µM, compound concentration 10 uM; note: filed as whole numbers so only -1 and 0 and 1 occur
U2OS [4] = experiment: Multiplex assay against U2OS; conditions: human, 1 µM, compound concentration 1 uM; how it was run: as §1
HEK-293T [5] = experiment: Multiplex assay against HEK293T; conditions: human, 1 µM, compound concentration 1 uM; how it was run: as §1;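 for Population Tubulin-Different-Phenotype (%): share of the cells with healthy nuclei that show this phenotype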
U2OS [6] = experiment: Incucyte cell viability with U2OS; conditions: human, 10 µM, compound concentration 10 uM; note: filed as whole numbers so only -1 and 0 and 1 occur
[7] = 0 h, replicate number 1, timepoint 0 hours
[8] = 0 h, replicate number 2, timepoint 0 hours
[9] = 6 h, replicate number 1, timepoint 6 hours
[10] = 12 h, replicate number 1, timepoint 12 hours
[11] = 18 h, replicate number 1, timepoint 18 hours
[12] = 24 h, replicate number 1, timepoint 24 hours

CNC(=O)Nc1ccc2c(c1)CC[C@@]21OC(=O)N(CC(=O)N(Cc2ccc(F)cc2)[C@@H](C)C(F)(F)F)C1=O [A-485]
Growth Rate (HEK-293T [1]; [7]): 0 | Growth Rate (HEK-293T [1]; [8]): 1 | Growth Rate (HEK-293T [1]; [9]): 0 | Growth Rate (HEK-293T [1]; [10]): 0 | Growth Rate (HEK-293T [1]; [11]): 0 | Growth Rate (HEK-293T [1]; [12]): 0 | Population Apoptotic (%) (Fibroblast [2]; 12 h, replicate 1): 50% and 76% | Population Fragmented Nuclei (%) (Fibroblast [2]; 12 h, replicate 1): 17% and 24% | Population Healthy Nuclei (%) (Fibroblast [2]; 12 h, replicate 1): 59% and 61% | Population Hoechst High Intensity Objects (%) (Fibroblast [2]; 12 h, replicate 1): 8% and 9% | Population Mitotic Cells (%) (Fibroblast [2]; 12 h, replicate 1): 50% and 23% | Population Normal (%) (Fibroblast [2]; 12 h, replicate 1): 91% and 90% | Population Pyknosed Nuclei (%) (Fibroblast [2]; 12 h, replicate 1): 23% and 13% | Total Cell Count (Fibroblast [2]; 12 h, replicate 1): 243 and 214 | Population Fragmented Nuclei (%) (Fibroblast [2]; 12 h, replicate 2): 53% and 66% | Population Healthy Nuclei (%) (Fibroblast [2]; 12 h, replicate 2): 39% and 24% | Population Hoechst High Intensity Objects (%) (Fibroblast [2]; 12 h, replicate 2): 37% and 49% | Population Membrane Permeable-Phenotype (%) (Fibroblast [2]; 12 h, replicate 2): 11% and 33% | Population Mitochondria Different-Phenotype (%) (Fibroblast [2]; 12 h, replicate 2): 17% and 25% | Population Normal (%) (Fibroblast [2]; 12 h, replicate 2): 62% and 50% | Population Pyknosed Nuclei (%) (Fibroblast [2]; 12 h, replicate 2): 6% and 10% | Population Tubulin-Different-Phenotype (%) (Fibroblast [2]; 12 h, replicate 2): 23% and 66% | Total Cell Count (Fibroblast [2]; 12 h, replicate 2): 69 and 99 | Population Apoptotic (%) (Fibroblast [2]; 24 h, replicate 1): 73% and 48% | Population Fragmented Nuclei (%) (Fibroblast [2]; 24 h, replicate 1): 17% and 22% | Population Healthy Nuclei (%) (Fibroblast [2]; 24 h, replicate 1): 64% and 59% | Population Hoechst High Intensity Objects (%) (Fibroblast [2]; 24 h, replicate 1): 9% and 11% | Population Membrane Permeable-Phenotype (%) (Fibroblast [2]; 24 h, replicate 1): 17% and 11% | Population Mitotic Cells (%) (Fibroblast [2]; 24 h, replicate 1): 26% and 51% | Population Normal (%) (Fibroblast [2]; 24 h, replicate 1): 90% and 88% | Population Pyknosed Nuclei (%) (Fibroblast [2]; 24 h, replicate 1): 17% | Population Tubulin-Different-Phenotype (%) (Fibroblast [2]; 24 h, replicate 1): 9% | Total Cell Count (Fibroblast [2]; 24 h, replicate 1): 251 and 207 | Population Apoptotic (%) (Fibroblast [2]; 24 h, replicate 2): 50% | Population Fragmented Nuclei (%) (Fibroblast [2]; 24 h, replicate 2): 51% and 62% | Population Healthy Nuclei (%) (Fibroblast [2]; 24 h, replicate 2): 37% and 29% | Population Hoechst High Intensity Objects (%) (Fibroblast [2]; 24 h, replicate 2): 39% and 51% | Population Mitochondria Different-Phenotype (%) (Fibroblast [2]; 24 h, replicate 2): 0% and 21% | Population Mitotic Cells (%) (Fibroblast [2]; 24 h, replicate 2): 50% | Population Normal (%) (Fibroblast [2]; 24 h, replicate 2): 60% and 48% | Population Pyknosed Nuclei (%) (Fibroblast [2]; 24 h, replicate 2): 10% and 8% | Population Tubulin-Different-Phenotype (%) (Fibroblast [2]; 24 h, replicate 2): 21% and 42% | Total Cell Count (Fibroblast [2]; 24 h, replicate 2): 61 and 99 | Growth Rate (Fibroblast [3]; [7]): 0 | Growth Rate (Fibroblast [3]; [9]): 0 | Growth Rate (Fibroblast [3]; [10]): 0 | Growth Rate (Fibroblast [3]; 12 h, replicate number 2, timepoint 12 hours): 1 | Growth Rate (Fibroblast [3]; [11]): 0 | Growth Rate (Fibroblast [3]; [12]): 1 | Growth Rate (Fibroblast [3]; 24 h, replicate number 2, timepoint 24 hours): 0 | Population Apoptotic (%) (U2OS [4]; 12 h, replicate 1): 30% and 62% | Population Fragmented Nuclei (%) (U2OS [4]; 12 h, replicate 1): 2% and 8% | Population Healthy Nuclei (%) (U2OS [4]; 12 h, replicate 1): 91% and 85% | Population Hoechst High Intensity Objects (%) (U2OS [4]; 12 h, replicate 1): 4% | Population Mitochondria Different-Phenotype (%) (U2OS [4]; 12 h, replicate 1): 14% and 16% | Population Mitotic Cells (%) (U2OS [4]; 12 h, replicate 1): 70% and 37% | Population Normal (%) (U2OS [4]; 12 h, replicate 1): 95% | Population Pyknosed Nuclei (%) (U2OS [4]; 12 h, replicate 1): 5% and 6% | Population Tubulin-Different-Phenotype (%) (U2OS [4]; 12 h, replicate 1): 58% and 20% | Total Cell Count (U2OS [4]; 12 h, replicate 1): 185 and 139 | Population Apoptotic (%) (U2OS [4]; 12 h, replicate 2): 20% and 0% | Population Fragmented Nuclei (%) (U2OS [4]; 12 h, replicate 2): 10% and 7% | Population Healthy Nuclei (%) (U2OS [4]; 12 h, replicate 2): 76% and 88% | Population Hoechst High Intensity Objects (%) (U2OS [4]; 12 h, replicate 2): 6% and 8% | Population Mitochondria Different-Phenotype (%) (U2OS [4]; 12 h, replicate 2): 23% and 22% | Population Mitotic Cells (%) (U2OS [4]; 12 h, replicate 2): 80% and 100% | Population Normal (%) (U2OS [4]; 12 h, replicate 2): 93% and 91% | Population Pyknosed Nuclei (%) (U2OS [4]; 12 h, replicate 2): 12% and 4% | Total Cell Count (U2OS [4]; 12 h, replicate 2): 82 and 103 | Population Fragmented Nuclei (%) (U2OS [4]; 24 h, replicate 1): 5% and 4% | Population Healthy Nuclei (%) (U2OS [4]; 24 h, replicate 1): 88% and 90% | Population Hoechst High Intensity Objects (%) (U2OS [4]; 24 h, replicate 1): 0% and 2% | Population Membrane Permeable-Phenotype (%) (U2OS [4]; 24 h, replicate 1): 24% and 13% | Population Mitochondria Different-Phenotype (%) (U2OS [4]; 24 h, replicate 1): 10% and 11% | Population Mitotic Cells (%) (U2OS [4]; 24 h, replicate 1): 93% and 66% | Population Normal (%) (U2OS [4]; 24 h, replicate 1): 99% and 97% | Population Pyknosed Nuclei (%) (U2OS [4]; 24 h, replicate 1): 6% and 4% | Population Tubulin-Different-Phenotype (%) (U2OS [4]; 24 h, replicate 1): 22% and 28% | Total Cell Count (U2OS [4]; 24 h, replicate 1): 230 and 188 | Population Apoptotic (%) (U2OS [4]; 24 h, replicate 2): 35% and 66% | Population Fragmented Nuclei (%) (U2OS [4]; 24 h, replicate 2): 9% and 3% | Population Healthy Nuclei (%) (U2OS [4]; 24 h, replicate 2): 77% and 94% | Population Hoechst High Intensity Objects (%) (U2OS [4]; 24 h, replicate 2): 6% and 11% | Population Membrane Permeable-Phenotype (%) (U2OS [4]; 24 h, replicate 2): 14% and 11% | Population Mitochondria Different-Phenotype (%) (U2OS [4]; 24 h, replicate 2): 19% and 18% | Population Mitotic Cells (%) (U2OS [4]; 24 h, replicate 2): 64% and 33% | Population Normal (%) (U2OS [4]; 24 h, replicate 2): 93% and 88% | Population Tubulin-Different-Phenotype (%) (U2OS [4]; 24 h, replicate 2): 13% and 11% | Total Cell Count (U2OS [4]; 24 h, replicate 2): 114 and 147 | Population Apoptotic (%) (HEK-293T [5]; 12 h, replicate 1): 15% and 30% | Population Fragmented Nuclei (%) (HEK-293T [5]; 12 h, replicate 1): 18% and 22% | Population Healthy Nuclei (%) (HEK-293T [5]; 12 h, replicate 1): 55% and 56% | Population Hoechst High Intensity Objects (%) (HEK-293T [5]; 12 h, replicate 1): 16% and 23% | Population Mitochondria Different-Phenotype (%) (HEK-293T [5]; 12 h, replicate 1): 8% and 7% | Population Mitotic Cells (%) (HEK-293T [5]; 12 h, replicate 1): 84% and 69% | Population Normal (%) (HEK-293T [5]; 12 h, replicate 1): 83% and 76% | Population Pyknosed Nuclei (%) (HEK-293T [5]; 12 h, replicate 1): 26% and 20% | Total Cell Count (HEK-293T [5]; 12 h, replicate 1): 630 and 586 | Population Apoptotic (%) (HEK-293T [5]; 12 h, replicate 2): 6% and 12% | Population Fragmented Nuclei (%) (HEK-293T [5]; 12 h, replicate 2): 5% and 8% | Population Healthy Nuclei (%) (HEK-293T [5]; 12 h, replicate 2): 85% and 87% | Population Hoechst High Intensity Objects (%) (HEK-293T [5]; 12 h, replicate 2): 2% | Population Mitochondria Different-Phenotype (%) (HEK-293T [5]; 12 h, replicate 2): 20% and 9% | Population Mitotic Cells (%) (HEK-293T [5]; 12 h, replicate 2): 93% and 87% | Population Normal (%) (HEK-293T [5]; 12 h, replicate 2): 97% | Population Pyknosed Nuclei (%) (HEK-293T [5]; 12 h, replicate 2): 8% and 4% | Total Cell Count (HEK-293T [5]; 12 h, replicate 2): 1495 and 1775 | Population Apoptotic (%) (HEK-293T [5]; 24 h, replicate 1): 21% and 25% | Population Fragmented Nuclei (%) (HEK-293T [5]; 24 h, replicate 1): 18% | Population Healthy Nuclei (%) (HEK-293T [5]; 24 h, replicate 1): 62% and 73% | Population Hoechst High Intensity Objects (%) (HEK-293T [5]; 24 h, replicate 1): 11% and 16% | Population Membrane Permeable-Phenotype (%) (HEK-293T [5]; 24 h, replicate 1): 14% and 9% | Population Mitochondria Different-Phenotype (%) (HEK-293T [5]; 24 h, replicate 1): 15% and 6% | Population Mitotic Cells (%) (HEK-293T [5]; 24 h, replicate 1): 78% and 74% | Population Normal (%) (HEK-293T [5]; 24 h, replicate 1): 88% and 83% | Population Pyknosed Nuclei (%) (HEK-293T [5]; 24 h, replicate 1): 18% and 8% | Population Tubulin-Different-Phenotype (%) (HEK-293T [5]; 24 h, replicate 1): 74% | Total Cell Count (HEK-293T [5]; 24 h, replicate 1): 539 and 610 | Population Apoptotic (%) (HEK-293T [5]; 24 h, replicate 2): 10% and 4% | Population Fragmented Nuclei (%) (HEK-293T [5]; 24 h, replicate 2): 14% and 24% | Population Healthy Nuclei (%) (HEK-293T [5]; 24 h, replicate 2): 81% and 72% | Population Hoechst High Intensity Objects (%) (HEK-293T [5]; 24 h, replicate 2): 5% and 3% | Population Membrane Permeable-Phenotype (%) (HEK-293T [5]; 24 h, replicate 2): 16% and 10% | Population Mitotic Cells (%) (HEK-293T [5]; 24 h, replicate 2): 89% and 95% | Population Normal (%) (HEK-293T [5]; 24 h, replicate 2): 94% and 96% | Population Pyknosed Nuclei (%) (HEK-293T [5]; 24 h, replicate 2): 4% and 2% | Total Cell Count (HEK-293T [5]; 24 h, replicate 2): 1741 and 2832 | Growth Rate (U2OS [6]; [7]): 1 | Growth Rate (U2OS [6]; [8]): 0 | Growth Rate (U2OS [6]; [9]): 0 | Growth Rate (U2OS [6]; [10]): 1 | Growth Rate (U2OS [6]; [11]): 1 | Growth Rate (U2OS [6]; [12]): 1
